Results published in ChEMBL document CHEMBL4028886 (J Med Chem, 2017).

How the values were obtained:
Rattus norvegicus [1] = experiment: Neurotoxicity in Sprague-Dawley rat assessed as effect on number of crossings of the center at 10 mg/kg, ip administered 30 mins prior to test by open field test relative to control; type: toxicity, organism-based; settings: in vivo, 0.5 h
Procedure, shortened: (§1)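 Male Sprague–Dawley rats, 10 per group, given 10 mg/kg ip daily for 10 days and 30 min before each test. DMSO vehicle group as control. Open field arena 100 × 100 cm with 40 cm walls. Animals video-tracked for 10 min.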

Rattus norvegicus [2] = experiment: Neurotoxicity in Sprague-Dawley rat assessed as finger approach score at 10 mg/kg, ip administered 30 mins prior to test (reference value: 1.4 +/- 1.350); type: toxicity, organism-based; settings: in vivo, 0.5 h
Rattus norvegicus [3] = experiment: Neurotoxicity in Sprague-Dawley rat assessed as pelvic elevation score at 10 mg/kg, ip administered 30 mins prior to test (reference value: 3.8 +/- 0.6325); type: toxicity, organism-based; settings: in vivo, 0.5 h
Rattus norvegicus [4] = experiment: Neurotoxicity in Sprague-Dawley rat assessed as effect on time spent at the margin at 10 mg/kg, ip administered 30 mins prior to test by open field test relative to control; type: toxicity, organism-based; settings: in vivo, 0.5 h; procedure, shortened: as §1
Rattus norvegicus [5] = experiment: Neurotoxicity in Sprague-Dawley rat assessed as effect on time spent in open arm at 10 mg/kg, ip administered 30 mins prior to test by elevated plus maze test relative to control; type: toxicity, organism-based; settings: in vivo, 0.5 h
Procedure, shortened: (§2)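 Male Sprague–Dawley rats, 10 per group, dosed 10 mg/kg ip daily for 10 days and 30 min before testing. DMSO vehicle controls. Elevated plus maze, rats placed centrally and video-tracked. Recorded: time in closed and open arms, arm entries, path length.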

Rattus norvegicus [6] = experiment: Neurotoxicity in Sprague-Dawley rat assessed as toe pinch score at 10 mg/kg, ip administered 30 mins prior to test (reference value: 1.8 +/- 0.6325); type: toxicity, organism-based; settings: in vivo, 0.5 h
Rattus norvegicus [7] = experiment: Neurotoxicity in Sprague-Dawley rat assessed as effect on time spent in closed arm at 10 mg/kg, ip administered 30 mins prior to test by elevated plus maze test relative to control; type: toxicity, organism-based; settings: in vivo, 0.5 h; procedure, shortened: as §2
Rattus norvegicus [8] = experiment: Neurotoxicity in Sprague-Dawley rat assessed as effect on local movements at 10 mg/kg, ip administered 30 mins prior to test by open field test relative to control; type: toxicity, organism-based; settings: in vivo, 0.5 h; procedure, shortened: as §1
Rattus norvegicus [9] = experiment: Neurotoxicity in Sprague-Dawley rat assessed as tail pinch score at 10 mg/kg, ip administered 30 mins prior to test (reference value: 0.8 +/- 0.788); type: toxicity, organism-based; settings: in vivo, 0.5 h
Rattus norvegicus [10] = experiment: Neurotoxicity in Sprague-Dawley rat assessed as effect on resting time at 10 mg/kg, ip administered 30 mins prior to test by open field test relative to control; type: toxicity, organism-based; settings: in vivo, 0.5 h; procedure, shortened: as §1
Rattus norvegicus [11] = experiment: Neurotoxicity in Sprague-Dawley rat assessed as visual placing score at 10 mg/kg, ip administered 30 mins prior to test (reference value: 1.9 +/- 0.3162); type: toxicity, organism-based; settings: in vivo, 0.5 h
Rattus norvegicus [12] = experiment: Neurotoxicity in Sprague-Dawley rat assessed as effect on distance traveled in closed arms at 10 mg/kg, ip administered 30 mins prior to test by elevated plus maze test relative to control; type: toxicity, organism-based; settings: in vivo, 0.5 h; procedure, shortened: as §2
Rattus norvegicus [13] = experiment: Neurotoxicity in Sprague-Dawley rat assessed as touch escape score at 10 mg/kg, ip administered 30 mins prior to test (reference value: 1.2 +/- 1.033); type: toxicity, organism-based; settings: in vivo, 0.5 h
Rattus norvegicus [14] = experiment: Neurotoxicity in Sprague-Dawley rat assessed as effect on total distance traveled at 10 mg/kg, ip administered 30 mins prior to test by elevated plus maze test relative to control; type: toxicity, organism-based; settings: in vivo, 0.5 h; procedure, shortened: as §2
[15] = target: Sodium-dependent serotonin transporter (Homo sapiens, UniProt P31645); experiment: Inhibition of re-uptake of [3H]-5-HT at human SERT expressed in HEK293 cells preincubated for 5 mins followed by [3H]-dopamine addition measured after 1 min by liquid scintillation counting; type: cell-based; settings: hek293
Chain of Sodium-dependent serotonin transporter (P31645 whole entry): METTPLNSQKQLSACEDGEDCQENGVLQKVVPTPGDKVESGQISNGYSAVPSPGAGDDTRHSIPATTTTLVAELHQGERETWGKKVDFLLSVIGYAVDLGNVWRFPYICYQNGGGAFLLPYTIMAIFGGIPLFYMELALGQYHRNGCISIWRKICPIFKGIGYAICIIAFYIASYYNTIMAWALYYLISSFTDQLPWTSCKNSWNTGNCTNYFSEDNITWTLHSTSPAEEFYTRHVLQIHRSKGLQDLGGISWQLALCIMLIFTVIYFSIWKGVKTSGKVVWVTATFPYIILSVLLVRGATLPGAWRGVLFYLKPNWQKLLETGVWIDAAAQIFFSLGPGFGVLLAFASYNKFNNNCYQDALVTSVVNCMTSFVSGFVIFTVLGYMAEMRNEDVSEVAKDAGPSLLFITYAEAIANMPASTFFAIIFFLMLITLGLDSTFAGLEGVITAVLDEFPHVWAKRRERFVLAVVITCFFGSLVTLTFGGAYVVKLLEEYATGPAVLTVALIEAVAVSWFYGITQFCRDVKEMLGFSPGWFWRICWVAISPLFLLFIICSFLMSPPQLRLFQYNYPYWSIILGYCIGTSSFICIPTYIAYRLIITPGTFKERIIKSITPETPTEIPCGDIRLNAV

[16] = target: Sodium-dependent dopamine transporter (Homo sapiens, UniProt Q01959); experiment: Inhibition of re-uptake of [3H]-dopamine at human DAT expressed in HEK293 cells preincubated for 5 mins followed by [3H]-dopamine addition measured after 1 min by liquid scintillation counting; type: cell-based; settings: read-out: IC50
Chain of Sodium-dependent dopamine transporter (Q01959 whole entry): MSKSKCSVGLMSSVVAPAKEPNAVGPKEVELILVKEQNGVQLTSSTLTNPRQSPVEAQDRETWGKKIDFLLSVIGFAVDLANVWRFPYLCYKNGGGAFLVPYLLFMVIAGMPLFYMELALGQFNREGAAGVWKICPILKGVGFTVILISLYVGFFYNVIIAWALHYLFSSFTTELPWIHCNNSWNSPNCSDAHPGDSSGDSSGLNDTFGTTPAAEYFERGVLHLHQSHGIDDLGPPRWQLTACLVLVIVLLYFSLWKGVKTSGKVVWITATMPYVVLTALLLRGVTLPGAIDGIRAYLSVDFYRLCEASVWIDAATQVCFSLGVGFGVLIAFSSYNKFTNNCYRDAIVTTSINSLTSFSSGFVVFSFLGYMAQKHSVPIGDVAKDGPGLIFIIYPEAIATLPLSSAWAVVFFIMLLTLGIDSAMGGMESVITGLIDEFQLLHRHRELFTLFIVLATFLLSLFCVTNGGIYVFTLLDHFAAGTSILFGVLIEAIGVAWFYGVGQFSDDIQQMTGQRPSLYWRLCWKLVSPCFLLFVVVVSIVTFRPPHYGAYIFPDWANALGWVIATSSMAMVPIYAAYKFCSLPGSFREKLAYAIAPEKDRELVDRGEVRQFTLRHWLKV
Procedure, shortened: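 HEK293 cells stably expressing human DAT or NET, seeded on PDL-coated plates 24 h before. Preincubated 5 min in Krebs–HEPES buffer pH 7.3 with compound at 0.001 μM to 1 mM (DMSO stock diluted in buffer). Substrate then added: 0.2 μM [3H]dopamine for DAT, 1 min; 0.05 μM [3H]MPP+ for NET, 3 min. Room temperature. Uptake stopped with ice-cold buffer. Cells lysed in 1% SDS and counted by scintillation. Unspecific uptake defined with 10 μM mazindol. IC50 by nonlinear regression.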

Rattus norvegicus [17] = experiment: Neurotoxicity in Sprague-Dawley rat assessed as pinna reflex score at 10 mg/kg, ip administered 30 mins prior to test (reference value: 1.2 +/- 1.033); type: toxicity, organism-based; settings: in vivo, 0.5 h
Rattus norvegicus [18] = experiment: Neurotoxicity in Sprague-Dawley rat assessed as effect on average velocity at 10 mg/kg, ip administered 30 mins prior to test by open field test relative to control; type: toxicity, organism-based; settings: in vivo, 0.5 h; procedure, shortened: as §1
Rattus norvegicus [19] = experiment: Neurotoxicity in Sprague-Dawley rat assessed as effect on time spent in the left open arm at 10 mg/kg, ip administered 30 mins prior to test by elevated plus maze test relative to control; type: toxicity, organism-based; settings: in vivo, 0.5 h; procedure, shortened: as §2
Rattus norvegicus [20] = experiment: Neurotoxicity in Sprague-Dawley rat assessed as limb tone score at 10 mg/kg, ip administered 30 mins prior to test (reference value: 3.3 +/- 0.6749); type: toxicity, organism-based; settings: in vivo, 0.5 h
Rattus norvegicus [21] = experiment: Neurotoxicity in Sprague-Dawley rat assessed as transfer arousal score at 10 mg/kg, ip administered 30 mins prior to test (reference value: 3.1 +/- 0.3162); type: toxicity, organism-based; settings: in vivo, 0.5 h
Rattus norvegicus [22] = experiment: Neurotoxicity in Sprague-Dawley rat assessed as effect on resting time at 10 mg/kg, ip administered 30 mins prior to test by elevated plus maze test relative to control; type: toxicity, organism-based; settings: in vivo, 0.5 h; procedure, shortened: as §2
Rattus norvegicus [23] = experiment: Neurotoxicity in Sprague-Dawley rat assessed as grip strength score at 10 mg/kg, ip administered 30 mins prior to test (reference value: 2.4 +/- 1.265); type: toxicity, organism-based; settings: in vivo, 0.5 h
Rattus norvegicus [24] = experiment: Neurotoxicity in Sprague-Dawley rat assessed as effect on distance traveled in open arms at 10 mg/kg, ip administered 30 mins prior to test by elevated plus maze test relative to control; type: toxicity, organism-based; settings: in vivo, 0.5 h; procedure, shortened: as §2
Rattus norvegicus [25] = experiment: Neurotoxicity in Sprague-Dawley rat assessed as locomotor activity score at 10 mg/kg, ip administered 30 mins prior to test (reference value: 2.6 +/- 0.9661); type: toxicity, organism-based; settings: in vivo, 0.5 h
Rattus norvegicus [26] = experiment: Neurotoxicity in Sprague-Dawley rat assessed as effect on time spent in the left closed arm at 10 mg/kg, ip administered 30 mins prior to test by elevated plus maze test relative to control; type: toxicity, organism-based; settings: in vivo, 0.5 h; procedure, shortened: as §2
Rattus norvegicus [27] = experiment: Neurotoxicity in Sprague-Dawley rat assessed as piloerection score at 10 mg/kg, ip administered 30 mins prior to test (reference value: 2.1 +/- 0.3162); type: toxicity, organism-based; settings: in vivo, 0.5 h
Rattus norvegicus [28] = experiment: Neurotoxicity in Sprague-Dawley rat assessed as tail elevation score at 10 mg/kg, ip administered 30 mins prior to test (reference value: 2.2 +/- 0.6325); type: toxicity, organism-based; settings: in vivo, 0.5 h
Rattus norvegicus [29] = experiment: Neurotoxicity in Sprague-Dawley rat assessed as limb rotation score at 10 mg/kg, ip administered 30 mins prior to test (reference value: 3.3 +/- 0.4830); type: toxicity, organism-based; settings: in vivo, 0.5 h

**Q.** What does the source list for [O-][S+](Cc1cccs1)C(c1ccccc1)c1ccccc1 (centres undefined)?
**A.** Activity (Rattus norvegicus [1]): Non-Toxic; Activity (Rattus norvegicus [2]): 1.4; Activity (Rattus norvegicus [3]): 3.6; Activity (Rattus norvegicus [4]): Non-Toxic; Activity (Rattus norvegicus [5]): Non-Toxic; Activity (Rattus norvegicus [6]): 1.6; Activity (Rattus norvegicus [7]): Non-Toxic; Activity (Rattus norvegicus [8]): Non-Toxic; Activity (Rattus norvegicus [9]): 0.9; Activity (Rattus norvegicus [10]): Non-Toxic; Activity (Rattus norvegicus [11]): 1.7; Activity (Rattus norvegicus [12]): Non-Toxic; Activity (Rattus norvegicus [13]): 1.2; Activity (Rattus norvegicus [14]): Non-Toxic; IC50 [15]: Not Active; IC50 [16]: 1.4 µM; Activity (Rattus norvegicus [17]): 1.4; Activity (Rattus norvegicus [18]): Non-Toxic; Activity (Rattus norvegicus [19]): Non-Toxic; Activity (Rattus norvegicus [20]): 3.5; Activity (Rattus norvegicus [21]): 3.2; Activity (Rattus norvegicus [22]): Non-Toxic; Activity (Rattus norvegicus [23]): 3; Activity (Rattus norvegicus [24]): Non-Toxic; Activity (Rattus norvegicus [25]): 2.6; Activity (Rattus norvegicus [26]): Non-Toxic; Activity (Rattus norvegicus [27]): 2.2; Activity (Rattus norvegicus [28]): 1.8; Activity (Rattus norvegicus [29]): 3.4
